Data as given in ChEMBL document CHEMBL1177688, “Synthesis of novel pyrazolic analogues of chalcones and their 3-aryl-4-(3-aryl-4,5-dihydro-1H-pyrazol-5-yl)-1-phenyl-1H-pyrazole derivatives as potential antitumor agents” (2010).

Columns and labels:
Type in all cases: functional
HL-60 = test: Antiproliferative activity against human HL-60(TB) cells after 48 hrs by SRB assay; conditions: HL-60, 48 h
In short: (§1)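 NCI 60-cell-line human tumour panel, secondary five-dose screen. Compounds tested at 100, 10, 1.0, 0.1 and 0.01 µM with 48 h continuous exposure. Cell growth was estimated by sulforhodamine B protein staining. GI50 is the concentration giving a 50% reduction in net protein increase relative to untreated control cells over the incubation. TGI and LC50 were also derived.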

EKVX = test: Antiproliferative activity against human EKVX cells after 48 hrs by SRB assay; conditions: for CC50: read-out: LC50 (the source's name); in short: as §1
SF-539 = test: Antiproliferative activity against human SF539 cells after 48 hrs by SRB assay; conditions: SF-539, 48 h
In short: (§2)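 NCI 60-cell human tumour line panel. Continuous 48 h drug exposure at five concentrations (100, 10, 1.0, 0.1, 0.01 µM). Cell growth estimated by sulforhodamine B protein staining. GI50 = concentration giving 50% reduction in net protein increase versus control cells over the incubation. LC50 = molar concentration killing 50% of cells.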

NCI-H322M = test: Antiproliferative activity against human NCI-H322M cells after 48 hrs by SRB assay; conditions: read-out: LC50 (the source's name); in short: as §1
786-0 = test: Antiproliferative activity against human 786-0 cells after 48 hrs by SRB assay; conditions: 786-0, 48 h; in short: as §1
UACC-62 = test: Antiproliferative activity against human UACC62 cells after 48 hrs by SRB assay; conditions: UACC-62, 48 h; for CC50: read-out: LC50 (the source's name); in short: as §1
MCF7 = test: Antiproliferative activity against human MCF7 cells after 48 hrs by SRB assay; conditions: MCF7, 48 h, read-out: LC50 (the source's name); in short: as §1
OVCAR-3 = test: Antiproliferative activity against human OVCAR-3 cells after 48 hrs by SRB assay; conditions: OVCAR-3, 48 h; in short: as §1
SN12C = test: Antiproliferative activity against human SN12C cells after 48 hrs by SRB assay; conditions: read-out: LC50 (the source's name); in short: as §1
MDA-MB-435 = test: Antiproliferative activity against human MDA-MB-435 cells after 48 hrs by SRB assay; conditions: MDA-MB-435, 48 h, read-out: LC50 (the source's name); in short: as §1
CCRF-CEM = test: Antiproliferative activity against human CCRF-CEM cells after 48 hrs by SRB assay; conditions: read-out: LC50 (the source's name); in short: as §1
MOLT-4 = test: Antiproliferative activity against human MOLT4 cells after 48 hrs by SRB assay; conditions: MOLT-4, 48 h; in short: as §1
A498 = test: Antiproliferative activity against human A498 cells after 48 hrs by SRB assay; conditions: A498, 48 h; for CC50: read-out: LC50 (the source's name); in short: as §1
HOP-62 = test: Antiproliferative activity against human HOP62 cells after 48 hrs by SRB assay; conditions: HOP-62, 48 h; in short: as §1
IGROV-1 = test: Antiproliferative activity against human IGROV1 cells after 48 hrs by SRB assay; conditions: IGROV-1, 48 h; for CC50: read-out: LC50 (the source's name); in short: as §1
HCT-116 = test: Antiproliferative activity against human HCT116 cells after 48 hrs by SRB assay; conditions: HCT-116, 48 h; in short: as §2
OVCAR-8 = test: Antiproliferative activity against human OVCAR8 cells after 48 hrs by SRB assay; conditions: OVCAR-8, 48 h; for CC50: read-out: LC50 (the source's name); in short: as §1
K562 = test: Antiproliferative activity against human K562 cells after 48 hrs by SRB assay; conditions: K562, 48 h; in short: as §1
SW-620 = test: Antiproliferative activity against human SW620 cells after 48 hrs by SRB assay; conditions: SW-620, 48 h; in short: as §1
OVCAR-4 = test: Antiproliferative activity against human OVCAR4 cells after 48 hrs by SRB assay; conditions: OVCAR-4, 48 h, read-out: LC50 (the source's name); in short: as §1
Hs-578T = test: Antiproliferative activity against human Hs 578T cells after 48 hrs by SRB assay; conditions: read-out: LC50 (the source's name); in short: as §1
PC-3 = test: Antiproliferative activity against human PC3 cells after 48 hrs by SRB assay; conditions: PC-3, 48 h; in short: as §1
[1] = read-out: LC50 (the source's name)

Q: With O=C(/C=C/c1cn(-c2ccccc2)nc1-c1ccc([N+](=O)[O-])cc1)c1ccc(Cl)cc1 as the compound, how does the GI50 (HL-60) read?
A: > 100 µM

Q: And the CC50 (HL-60; [1])?
A: > 100 µM

Q: What about the GI50 (EKVX) of the same compound?
A: 4.97 µM

Q: What about the CC50 (EKVX) of the same compound?
A: > 100 µM

Q: And the GI50 (SF-539)?
A: 3.95 µM

Q: What about the CC50 (SF-539; [1]) of the same compound?
A: > 100 µM

Q: And the CC50 (NCI-H322M)?
A: > 100 µM

Q: What about the GI50 (786-0) of the same compound?
A: 3.94 µM

Q: And the CC50 (786-0; [1])?
A: > 100 µM

Q: What about the GI50 (UACC-62) of the same compound?
A: 11.4 µM

Q: What about the CC50 (UACC-62) of the same compound?
A: > 100 µM

Q: And the CC50 (MCF7)?
A: > 100 µM

Q: What about the GI50 (OVCAR-3) of the same compound?
A: 1.96 µM

Q: What about the CC50 (OVCAR-3; [1]) of the same compound?
A: > 100 µM

Q: What about the CC50 (SN12C) of the same compound?
A: > 100 µM

Q: And the CC50 (MDA-MB-435)?
A: > 100 µM

Q: And the CC50 (CCRF-CEM)?
A: > 100 µM

Q: And the GI50 (MOLT-4)?
A: 0.87 µM

Q: What about the CC50 (MOLT-4; [1]) of the same compound?
A: > 100 µM

Q: And the GI50 (A498)?
A: 3.14 µM

Q: What about the CC50 (A498) of the same compound?
A: > 100 µM

Q: And the GI50 (HOP-62)?
A: 26 µM

Q: What about the CC50 (HOP-62; [1]) of the same compound?
A: > 100 µM

Q: What about the GI50 (IGROV-1) of the same compound?
A: 3.54 µM

Q: What about the CC50 (IGROV-1) of the same compound?
A: > 100 µM

Q: What about the GI50 (HCT-116) of the same compound?
A: 2.75 µM

Q: And the CC50 (HCT-116; [1])?
A: > 100 µM

Q: And the GI50 (OVCAR-8)?
A: 6.32 µM

Q: What about the CC50 (OVCAR-8) of the same compound?
A: > 100 µM

Q: What about the GI50 (K562) of the same compound?
A: 0.09 µM

Q: What about the CC50 (K562; [1]) of the same compound?
A: > 100 µM

Q: With COc1ccc(C2=NN(C(C)=O)C(c3cn(-c4ccccc4)nc3-c3ccc(Cl)cc3)C2)cc1 (centres undefined) as the compound, how does the CC50 (EKVX) read?
A: > 100 µM

Q: What about the GI50 (SF-539) of the same compound?
A: 1.87 µM

Q: What about the CC50 (NCI-H322M) of the same compound?
A: > 100 µM

Q: And the GI50 (UACC-62)?
A: 2.4 µM

Q: And the CC50 (UACC-62)?
A: > 100 µM

Q: And the GI50 (SW-620)?
A: 3.48 µM

Q: And the CC50 (SW-620; [1])?
A: > 100 µM

Q: What about the CC50 (MCF7) of the same compound?
A: > 100 µM

Q: And the CC50 (OVCAR-4)?
A: > 100 µM

Q: What about the CC50 (SN12C) of the same compound?
A: > 100 µM

Q: What about the CC50 (MDA-MB-435) of the same compound?
A: > 100 µM

Q: And the CC50 (A498)?
A: > 100 µM

Q: What about the CC50 (IGROV-1) of the same compound?
A: > 100 µM

Q: What about the CC50 (Hs-578T) of the same compound?
A: > 100 µM

Q: What about the GI50 (HCT-116) of the same compound?
A: 1.94 µM

Q: And the GI50 (PC-3)?
A: 2.35 µM

Q: And the CC50 (PC-3; [1])?
A: > 100 µM

Q: What about the CC50 (OVCAR-8) of the same compound?
A: > 100 µM
